Here are results for 2 compounds from ChEMBL document CHEMBL1773009, “Red-fluorescent argininamide-type NPY Y1 receptor antagonists as pharmacological tools” (Bioorg Med Chem, 2011).

A short description of data set [1]: Chemical stability of the compound in DMSO at below 0 degC. It counts as physicochemical.
For data set [2], the target named is T1, Neuropeptide Y receptor type 1 (Homo sapiens) (UniProt P25929).
T1 sequence (whole entry): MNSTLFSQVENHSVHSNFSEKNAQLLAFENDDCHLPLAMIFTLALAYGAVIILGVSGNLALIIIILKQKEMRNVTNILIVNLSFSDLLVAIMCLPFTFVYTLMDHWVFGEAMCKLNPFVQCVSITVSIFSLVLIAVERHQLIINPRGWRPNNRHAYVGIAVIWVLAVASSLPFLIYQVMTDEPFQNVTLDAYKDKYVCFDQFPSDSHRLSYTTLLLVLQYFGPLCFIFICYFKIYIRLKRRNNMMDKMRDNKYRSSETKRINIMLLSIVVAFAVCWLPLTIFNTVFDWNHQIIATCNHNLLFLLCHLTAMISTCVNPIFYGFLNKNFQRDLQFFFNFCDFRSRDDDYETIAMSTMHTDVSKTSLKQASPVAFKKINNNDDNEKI
Nature of the data set: Antagonist activity at Y1R in human MCF-7 cells at 80 nM after 23 mins by fluorescence confocal microscopy. Format: functional, cell-based. The note with it: MCF7. In a few lines:
(§1)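 MCF-7-Y1 cells (MCF-7 subclone with 2–3-fold higher Y1R expression) pretreated 48 or 72 h with 1 nM 17β-estradiol; live-cell confocal imaging of fluorescent ligand (50–80 nM) after 5–23 min at rt in Leibovitz L15; non-specific binding with excess BIBP 3226 (5 µM or 80–125-fold); autofluorescence control.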

Data set [3] deals with T1, Neuropeptide Y receptor type 1 (Homo sapiens). Description: Antagonist activity at Y1R in human HEL cells assessed as inhibition of pNPY induced [Ca2+] mobilisation. Format: functional, cell-based.
Data set [4] concerns the target T2, Neuropeptide Y receptor type 1 (Homo sapiens, UniProt P25929).
T2 sequence (P25929 whole entry): T1 sequence (whole entry)
Nature of the data set: Displacement of [3H]-UR-MK114 from Y1R in human SK-N-MC cells. Format: cell-based.

Data set [5] has as its target Neuropeptide Y receptor type 4 (Homo sapiens, UniProt P50391). Nature of the data set: Displacement of Cy5-[K4]-hpp from human Y4R expressed in CHO cells by flow cytometry. It counts as cell-based. In a few lines:
(§2)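 Flow cytometric displacement of labelled peptides: Cy5-[K4]-hPP on CHO-Y4 cells; Dy-635-pNPY or Cy5-pNPY on CHO-Y2 and HEC-1B-Y5 cells. Test ligands only at 1 and 10 µM or at 0.3 and 1 µM; for the red-excitable ligand, its own fluorescence without peptide was subtracted.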

The target in data set [6] is T1, Neuropeptide Y receptor type 1 (Homo sapiens). Nature of the data set: Antagonist activity at Y1R in human MCF-7 cells at 50 nM after 12 to 15 mins by fluorescence confocal microscopy. It counts as functional, cell-based. The note with it: MCF7. In a few lines: as §1
The target in data set [7] is T3, Neuropeptide Y receptor type 5 (Homo sapiens, UniProt Q15761).
T3 sequence (Q15761 whole entry): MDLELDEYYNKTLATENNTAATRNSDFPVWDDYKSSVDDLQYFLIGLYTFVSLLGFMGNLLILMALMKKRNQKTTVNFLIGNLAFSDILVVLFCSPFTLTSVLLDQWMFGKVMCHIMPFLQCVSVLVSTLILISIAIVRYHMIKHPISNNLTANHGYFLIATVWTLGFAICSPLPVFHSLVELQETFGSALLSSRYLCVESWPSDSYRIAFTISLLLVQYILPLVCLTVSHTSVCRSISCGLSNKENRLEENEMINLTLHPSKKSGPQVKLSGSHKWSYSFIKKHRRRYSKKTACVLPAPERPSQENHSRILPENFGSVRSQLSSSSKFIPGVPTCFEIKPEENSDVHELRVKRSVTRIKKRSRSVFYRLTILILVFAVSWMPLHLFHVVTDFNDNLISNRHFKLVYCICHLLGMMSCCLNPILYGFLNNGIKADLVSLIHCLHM
Description: Displacement of Dy-635-pNPY from human Y5R expressed in HEC-1B cells by flow cytometry. Background: A flow cytometer gives signals particle by particle.

Data set [8] deals with T2, Neuropeptide Y receptor type 1. Nature of the data set: Displacement of [3H]-UR-MK114 from Y1R in human SK-N-MC cells by radioligand competition binding. On the technique in general: Displacement assays read how much labelled ligand stays bound in the presence of the test substance.
Data set [9] is described as follows: Chemical stability in aqueous buffer assessed as compound decomposition after 90 mins at pH 7 by HPCL. Format: physicochemical. The note with it: read-out: Activity. In a few lines: (§3)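 Compound at 50 µM final (from 1 mM DMSO stock) in PBS pH 7.0, 20 °C; aliquots at 20 and 90 min diluted with acetonitrile/H2O/1% TFA, analysed by RP-HPLC (220 nm); release of parent argininamide quantified against a five-point calibration curve (0.3–25 µM).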

Data set [10] deals with T4, Neuropeptide Y receptor type 2 (Homo sapiens, UniProt P49146).
T4 sequence (P49146 whole entry): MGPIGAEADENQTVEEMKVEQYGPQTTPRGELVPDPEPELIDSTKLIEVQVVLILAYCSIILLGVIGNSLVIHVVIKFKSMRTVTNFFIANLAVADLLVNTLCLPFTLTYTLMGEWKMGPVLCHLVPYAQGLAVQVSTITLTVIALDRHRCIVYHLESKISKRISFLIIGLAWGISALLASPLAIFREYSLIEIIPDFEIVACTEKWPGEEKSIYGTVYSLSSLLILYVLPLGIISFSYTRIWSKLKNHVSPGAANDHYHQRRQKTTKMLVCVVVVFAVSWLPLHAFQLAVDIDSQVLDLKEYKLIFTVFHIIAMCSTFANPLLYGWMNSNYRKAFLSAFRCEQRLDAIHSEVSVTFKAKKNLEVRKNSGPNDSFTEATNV
Description: Displacement of Dy-635-pNPY from human Y2R expressed in CHO cells by flow cytometry. It counts as cell-based. In a few lines: as §2

Data set [11] has as its target T2, Neuropeptide Y receptor type 1. Description: Binding affinity at Y1R in human MCF-7 cells by flow cytometry. Format: cell-based, MCF7. In a few lines: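 MCF-7-Y1 cells given 1 nM 17β-estradiol 3 days beforehand, trypsinised, suspended at 0.5–1 × 10^6 cells/mL in HEPES-buffered saline, 1% DMSO; saturation with fluorescent ligand 1–50 nM (non-specific: 200-fold BIBP 3226) or competition against 10 nM labelled ligand (0.03–3000 nM competitor); 15 min dark, rt; 635 nm excitation, FL-4 readout, 20,000 gated events.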

Data set [12] is described as follows: Chemical stability in aqueous buffer assessed as compound decomposition after 20 mins at pH 7 by HPCL. Format: physicochemical. The note with it: read-out: Activity. In a few lines:
as §3

Active and inactive are the calls of the source. The calls are words filed in the database; no cut-off is given here.

Sequence of Neuropeptide Y receptor type 4 (P50391 whole entry): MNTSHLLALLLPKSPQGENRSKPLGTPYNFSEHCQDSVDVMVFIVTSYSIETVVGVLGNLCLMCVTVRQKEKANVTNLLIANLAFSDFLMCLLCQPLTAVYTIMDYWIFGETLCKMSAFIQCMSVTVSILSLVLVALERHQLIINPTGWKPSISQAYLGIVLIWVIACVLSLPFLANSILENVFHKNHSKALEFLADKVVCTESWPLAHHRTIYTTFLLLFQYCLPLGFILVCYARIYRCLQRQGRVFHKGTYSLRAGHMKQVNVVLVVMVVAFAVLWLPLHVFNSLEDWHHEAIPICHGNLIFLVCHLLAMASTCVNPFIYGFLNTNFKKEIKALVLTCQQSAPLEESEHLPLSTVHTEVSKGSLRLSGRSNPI

On to `Cc1cc(/C=C/c2cc3c4c(c2)CCCN4CCC3)cc(C)[n+]1CCN(CCNC(=O)CCCNC(=O)CCCC(=O)/N=C(\N)NCCC[C@@H](NC(=O)C(c1ccccc1)c1ccccc1)C(=O)NCc1ccc(O)cc1)CCNC(=O)CCCNC(=O)CCCC(=O)/N=C(\N)NCCC[C@@H](NC(=O)C(c1ccccc1)c1ccccc1)C(=O)NCc1ccc(O)cc1.O=C([O-])C(F)(F)F`, for which the Stability in data set [1] was determined as 12 months. The outcome in [2] was Active. Further, the Kb in data set [3] was determined as 1 nM. Besides, in data set [4], affinity was put at a Ki of 56 nM.
Consider `CN(C)c1ccc(/C=C/C=C/c2sc3ccccc3[n+]2CCCC(=O)NCCCCNC(=O)/N=C(/N)NCCC[C@@H](NC(=O)C(c2ccccc2)c2ccccc2)C(=O)NCc2ccc(O)cc2)cc1.O=C([O-])C(F)(F)F`, for which the IC50 in [5], in data set [7] and in data set [10] was greater than 1000 nM throughout. In addition, the Ki in data set [5] was greater than 500 nM; in [7] it was greater than 400 nM; in data set [8] it was 26 nM; in data set [10] it was greater than 500 nM; in data set [4], 26 nM. For the same compound, the Stability in [1] is on record as 12 months. The outcome in data set [6] was Active. Further, the degraded at 1.5 h in [9] was determined as 0%. Besides, the Kb in data set [3] came out at 0.7 nM. In [11], binding was put at a Kd of 5 nM. Also, the degraded at 20 min in [12] was determined as 0%.

The Kb is the affinity of an antagonist, worked out from how it opposes an agonist. In general, Ki refers to a measure of affinity in units of concentration, obtained from inhibition or displacement. Broadly, the IC50 is the point on the concentration scale where inhibition reaches its midpoint. A higher IC50 goes with weaker potency. As usually defined, the Kd is the concentration at which binding is half-saturated.
